ChEMBL document CHEMBL1138409, “Diaryl substituted pyrazoles as potent CCR2 receptor antagonists” (Bioorg Med Chem Lett, 2007)
Activity calls are given as the source filed them. No cut-off for these calls is given here.

Experiments:
[1] = target: T1, C-C chemokine receptor type 2 (Homo sapiens, UniProt P41597); experiment: Displacement of 125I-hMCP1 from CCR2 expressed in human peripheral blood monocytes after 60 mins; format: cell-based
In short: (§1)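 Primary human blood monocytes, which express CCR2 endogenously, were incubated with 125I-hMCP-1 (2200 Ci/mmol) and the unlabeled compound. Incubation was 60 min at room temperature in 50 mM Hepes, 5 mM MgCl2 and 1 mM CaCl2, pH 7.4. Bound label was collected by filtration through PEI-presoaked GF/B filters and washed with 25 mM Hepes pH 7.5 containing 500 mM NaCl. Filters were then dried and counted by scintillation. Values are the mean of at least two experiments.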
Target sequence in this assay (P41597 whole entry): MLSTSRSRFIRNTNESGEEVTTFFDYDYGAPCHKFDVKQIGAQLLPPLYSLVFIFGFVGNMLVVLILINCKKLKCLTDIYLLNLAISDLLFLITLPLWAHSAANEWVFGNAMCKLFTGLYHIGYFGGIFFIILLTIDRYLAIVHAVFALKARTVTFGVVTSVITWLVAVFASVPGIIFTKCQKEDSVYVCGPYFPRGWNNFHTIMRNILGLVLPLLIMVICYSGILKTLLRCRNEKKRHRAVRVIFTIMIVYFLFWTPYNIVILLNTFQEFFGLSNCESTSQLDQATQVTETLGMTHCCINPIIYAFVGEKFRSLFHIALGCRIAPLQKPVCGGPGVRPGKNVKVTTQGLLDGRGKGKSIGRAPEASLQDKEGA

[2] = Half life in Sprague-Dawley rat; format: ADME, organism-based; details: in vivo
[3] = Volume of distribution in Sprague-Dawley rat; format: ADME, organism-based; details: in vivo
[4] = Clearance in Sprague-Dawley rat at 1 mg/kg, iv and 2 mg/kg, po; format: ADME, organism-based; details: in vivo
[5] = target: C-C chemokine receptor type 5 (Homo sapiens, UniProt P51681); experiment: Inhibition of CCR5
Sequence of C-C chemokine receptor type 5 (P51681 whole entry): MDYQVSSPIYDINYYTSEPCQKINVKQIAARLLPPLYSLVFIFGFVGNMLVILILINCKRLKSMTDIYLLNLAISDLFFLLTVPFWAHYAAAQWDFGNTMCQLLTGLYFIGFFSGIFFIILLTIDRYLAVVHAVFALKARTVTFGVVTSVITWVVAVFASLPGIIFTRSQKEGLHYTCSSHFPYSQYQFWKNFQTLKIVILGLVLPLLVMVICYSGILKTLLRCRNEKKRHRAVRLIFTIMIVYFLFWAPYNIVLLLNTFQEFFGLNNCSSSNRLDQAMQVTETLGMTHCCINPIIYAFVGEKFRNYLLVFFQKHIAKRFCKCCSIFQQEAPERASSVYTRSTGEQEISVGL

[6] = Oral bioavailability in Sprague-Dawley rat at 2 mg/kg; format: ADME, organism-based; details: in vivo
[7] = target: T1, C-C chemokine receptor type 2; experiment: Displacement of 125I-hMCP1 from CCR2 expressed in human peripheral blood monocytes at 10 uM after 60 mins; format: cell-based
Target sequence in this assay (P41597 whole entry, looked up): as the sequence (P41597 whole entry) above

[8] = target: T1, C-C chemokine receptor type 2; experiment: Displacement of 125I-hMCP1 from CCR2 expressed in human peripheral blood monocytes less than 10 uM after 60 mins; format: cell-based; in short: as §1
Target sequence in this assay (P41597 whole entry): as above

[9] = target: T1, C-C chemokine receptor type 2; experiment: Displacement of 125I-hMCP1 from CCR2 expressed in human peripheral blood monocytes at 1 uM after 60 mins; format: cell-based
Target sequence in this assay (P41597 whole entry, looked up): as the sequence (P41597 whole entry) above

[10] = target: T1, C-C chemokine receptor type 2; experiment: Antagonist activity against human CCR2 receptor assessed as inhibition of MCP1-induced migration of human peripheral blood monocytes at 300 nM; format: functional; set-up: scale not given: the % may be the effect or the level left
Target sequence in this assay (P41597 whole entry, looked up): as the sequence (P41597 whole entry) above

COC(=O)[C@H](Cc1c[nH]cn1)NC(=O)CCCc1cc(-c2cc(Cl)cc(Cl)c2)nn1-c1ccc2ccccc2c1
IC50 [1]: 2840 nM

CCN(CC)CCCC(C)NC(=O)CCCc1cc(-c2cccc(OC)c2)nn1-c1ccc2ccccc2c1 (centres undefined)
IC50 [1]: 2390 nM

CCN(CC)CCCC(C)NC(=O)CCCc1cc(-c2cc(Cl)cc(Cl)c2)nn1-c1ccc2ccccc2c1 (centres undefined)
half-life [2]: 6.52 h
IC50 [1]: 108 nM
Vd [3]: 13 L/kg
clearance [4]: 28.1 mL/min/kg
IC50 [5]: 220 nM
bioavailability [6]: 5%

CCN(CC)CCCC(C)NC(=O)CCOc1cc(-c2cc(Cl)cc(Cl)c2)nn1-c1ccc2ccccc2c1 (centres undefined)
IC50 [1]: 66 nM

CCN(CC)CCCC(C)NC(=O)CCCc1cc(-c2ccccc2Cl)nn1-c1ccc2ccccc2c1 (centres undefined)
Activity [7]: 69%

O=C(CCCc1cc(-c2cc(Cl)cc(Cl)c2)nn1-c1ccc2ccccc2c1)NCCCc1ccc2c(n1)NCCC2
IC50 [1]: 9330 nM

CCN(CC)CCCC(NC(=O)CCOc1cc(-c2cc(Cl)cc(Cl)c2)nn1-c1ccc2ccccc2c1)C(C)C (centres undefined)
IC50 [1]: 6 nM
IC50 [5]: 1610 nM

COC(=O)[C@H](CCCN=C(N)N)NC(=O)CCc1cc(-c2cc(Cl)cc(Cl)c2)nn1-c1ccc2ccccc2c1
IC50 [1]: 4740 nM

CCC(CCCN(CC)CC)NC(=O)CCOc1cc(-c2cc(Cl)cc(Cl)c2)nn1-c1ccc2ccccc2c1 (centres undefined)
IC50 [1]: 9 nM

COC(=O)[C@H](CCCNC(=N)N)NC(=O)CCOc1cc(-c2cc(Cl)cc(Cl)c2)nn1-c1ccc2ccccc2c1
IC50 [1]: 62 nM

CCN(CC)CCCC(C)NC(=O)CCCc1cc(-c2cccc(C(F)(F)F)c2)nn1-c1ccc2ccccc2c1 (centres undefined)
IC50 [1]: 207 nM

COC(=O)[C@H](CCCNC(=N)N)NC(=O)c1cccc(-c2cc(-c3cc(Cl)cc(Cl)c3)nn2-c2ccc3ccccc3c2)c1
IC50 [8]: Not Active

CCC(C)CC(CCCN(CC)CC)NC(=O)CCOc1cc(-c2cc(Cl)cc(Cl)c2)nn1-c1ccc2ccccc2c1 (centres undefined)
IC50 [1]: 107 nM

CCCCC(CCCN(CC)CC)NC(=O)CCOc1cc(-c2cc(Cl)cc(Cl)c2)nn1-c1ccc2ccccc2c1 (centres undefined)
Activity [9]: 52%

COC(=O)[C@H](CCCNC(=N)N)NC(=O)CC(=O)Nc1cc(-c2cc(Cl)cc(Cl)c2)nn1-c1ccc2ccccc2c1
IC50 [8]: Not Active

CCN(CC)CCCCNC(=O)CCCc1cc(-c2cc(Cl)cc(Cl)c2)nn1-c1ccc2ccccc2c1
IC50 [1]: 1230 nM

COC(=O)[C@H](CCCNC(=N)N)NC(=O)CCCc1cc(-c2cc(Cl)cc(Cl)c2)nn1-c1ccc2ccccc2c1
half-life [2]: 2.49 h
IC50 [1]: 221 nM
Vd [3]: 0.98 L/kg
clearance [4]: 8.3 mL/min/kg
IC50 [5]: 63 nM
bioavailability [6]: 0%

CCN(CC)CCCC(C)NC(=O)CCCc1cc(-c2cccc(F)c2)nn1-c1ccc2ccccc2c1 (centres undefined)
IC50 [1]: 522 nM

CCN(CC)CCCC(C)NC(=O)CCCc1cc(-c2ccc(Cl)cc2)nn1-c1ccc2ccccc2c1 (centres undefined)
IC50 [1]: 442 nM
Activity [10]: inactive

COC(=O)[C@H](CCCNC(=N)N)NC(=O)CCNc1cc(-c2cc(Cl)cc(Cl)c2)nn1-c1ccc2ccccc2c1
IC50 [1]: 43 nM

CN(C)CCCCNC(=O)CCCc1cc(-c2cc(Cl)cc(Cl)c2)nn1-c1ccc2ccccc2c1
IC50 [1]: 1800 nM

O=C(CCCc1cc(-c2cc(Cl)cc(Cl)c2)nn1-c1ccc2ccccc2c1)NCCCc1ccncc1
IC50 [1]: 1120 nM

COC(=O)[C@H](CCCNC(=N)N)NC(=O)CCCOc1cc(-c2cc(Cl)cc(Cl)c2)nn1-c1ccc2ccccc2c1
IC50 [1]: 7600 nM

CCN(CC)CCCC(C)NC(=O)CCNc1cc(-c2cc(Cl)cc(Cl)c2)nn1-c1ccc2ccccc2c1 (centres undefined)
IC50 [1]: 30 nM

CCCC(CCCN(CC)CC)NC(=O)CCOc1cc(-c2cc(Cl)cc(Cl)c2)nn1-c1ccc2ccccc2c1 (centres undefined)
IC50 [1]: 44 nM

CCN(CC)CCCC(C)NC(=O)CCCc1cc(-c2cc(Cl)cc(Cl)c2)nn1-c1cc(C(F)(F)F)cc(C(F)(F)F)c1 (centres undefined)
IC50 [1]: 6470 nM

CCN(CC)CCCC(C)NC(=O)CCCc1cc(-c2cccc(Cl)c2)nn1-c1ccc2ccccc2c1 (centres undefined)
IC50 [1]: 168 nM
Activity [10]: 57%

CCN(CC)CCCC(C)NC(=O)CCCc1cc(-c2cc(C(F)(F)F)cc(C(F)(F)F)c2)nn1-c1ccc2ccccc2c1 (centres undefined)
IC50 [1]: 634 nM

CCN(CC)CCCC(C)NC(=O)CCCc1cc(-c2cc(Cl)cc(Cl)c2)nn1-c1ccccc1 (centres undefined)
Activity [7]: 69%

CCN(CC)CCCC(CC(C)C)NC(=O)CCOc1cc(-c2cc(Cl)cc(Cl)c2)nn1-c1ccc2ccccc2c1 (centres undefined)
IC50 [1]: 74 nM

COC(=O)[C@H](CCCNC(=N)N)NCCCCc1cc(-c2cc(Cl)cc(Cl)c2)nn1-c1ccc2ccccc2c1
IC50 [8]: Not Active
